According to ChEMBL document CHEMBL2176900, “Design and synthesis of a novel series of bicyclic heterocycles as potent γ-secretase modulators” (J Med Chem, 2012):
Activity calls are given as the source filed them. The rule behind the calls is not given here.

Experiments:
[1] = system: Rattus norvegicus; assay: Antialzheimer activity in Sprague-Dawley rat assessed as amyloid beta 40 level in brain at 10 mg/kg, po at 4 hrs by ELISA relative to control; assay type: functional
In short: (§1)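 Male Sprague-Dawley rats (180-220 g), fasted overnight, were given 10 mg/kg by gastric intubation as a 5 mg/mL suspension in 0.5% methocellulose. At 2, 4, 7 and 25 h, 50 μL CSF was taken from the cisterna magna under isoflurane, then brain was collected. Aβ37/38/40/42 were measured by MesoScale Discovery sandwich immunoassays. Results are mean % change versus T = 0 h, n = 5.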

[2] = system: Mus musculus; assay: Antialzheimer activity in CD1 mouse assessed as amyloid beta 42 level in brain at 10 mg/kg, po at 24 hrs by ELISA relative to control; assay type: functional
In short: (§2)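 Male CD1 SPF mice, fasted overnight, got a single oral dose of 10 or 30 mg/kg. At each time point the right brain hemisphere was homogenized in 0.4% DEA/50 mM NaCl with protease inhibitors and spun at 221300g for 50 min. The supernatant was neutralized with Tris-HCl pH 6.8. Aβ38 or Aβ42 was read by sandwich ELISA with a fluorogenic peroxidase substrate (ex 320/em 420 nm). Results are mean % change versus T = 0 h, n = 4.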

[3] = system: Mus musculus; assay: Antialzheimer activity in CD1 mouse assessed as amyloid beta 38 level in brain at 30 mg/kg, po at 8 hrs by ELISA relative to control; assay type: functional; in short: as §2
[4] = system: Rattus norvegicus; assay: Antialzheimer activity in Sprague-Dawley rat assessed as amyloid beta 40 level in CSF at 10 mg/kg, po at 2 hrs by ELISA relative to control; assay type: functional; in short: as §1
[5] = system: Mus musculus; assay: Antialzheimer activity in CD1 mouse assessed as amyloid beta 42 level in brain at 10 mg/kg, po at 8 hrs by ELISA relative to control; assay type: functional; in short: as §2
[6] = system: Mus musculus; assay: Inhibition of gamma-secretase in CD1 mouse assessed as total amyloid beta level in brain at 10 mg/kg, po at 8 hrs by ELISA relative to control; assay type: functional; design: scale not given: the % may be the effect or the level left
In short: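 Fasted male CD1 SPF mice were dosed orally at 10 or 30 mg/kg in 20% Captisol. Right hemisphere was homogenized in 0.4% DEA/50 mM NaCl and the high-speed supernatant neutralized. Aβtotal ELISA used N-terminal JRF/rAβ/2 capture, biotinylated 4G8 and streptavidin-peroxidase, then a fluorogenic substrate (ex 320/em 420 nm). Standards spanned 10000–0.3 pg/mL. Values are % change vs T = 0 h, n = 4.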

[7] = Drug uptake in Sprague-Dawley rat brain at 10 mg/kg, po at 2 hrs by LC-MS/MS analysis; assay type: ADME, organism-based; design: dose 10 mg/kg, route oral; conditions: read-out: Drug uptake
In short: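 Overnight-fasted male Sprague–Dawley rats (180–220 g) were dosed 10 mg/kg by gastric intubation of a 5 mg/mL suspension in 0.5% methocellulose. Rats were anesthetized with isoflurane, CSF was taken from the cisterna magna, then they were decapitated. Brain compound levels were measured as in the mouse assay. n = 5.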

[8] = system: Rattus norvegicus; assay: Antialzheimer activity in Sprague-Dawley rat assessed as amyloid beta 40 level in CSF at 10 mg/kg, po at 7 hrs by ELISA relative to control; assay type: functional; in short: as §1
[9] = target: Cytochrome P450 2C19 (Homo sapiens, UniProt P33261); assay: Inhibition of CYP2C19 in human liver microsomes using S-mephenytoin as substrate; assay type: ADME, Microsome
Cytochrome P450 2C19, sequence (P33261 whole entry): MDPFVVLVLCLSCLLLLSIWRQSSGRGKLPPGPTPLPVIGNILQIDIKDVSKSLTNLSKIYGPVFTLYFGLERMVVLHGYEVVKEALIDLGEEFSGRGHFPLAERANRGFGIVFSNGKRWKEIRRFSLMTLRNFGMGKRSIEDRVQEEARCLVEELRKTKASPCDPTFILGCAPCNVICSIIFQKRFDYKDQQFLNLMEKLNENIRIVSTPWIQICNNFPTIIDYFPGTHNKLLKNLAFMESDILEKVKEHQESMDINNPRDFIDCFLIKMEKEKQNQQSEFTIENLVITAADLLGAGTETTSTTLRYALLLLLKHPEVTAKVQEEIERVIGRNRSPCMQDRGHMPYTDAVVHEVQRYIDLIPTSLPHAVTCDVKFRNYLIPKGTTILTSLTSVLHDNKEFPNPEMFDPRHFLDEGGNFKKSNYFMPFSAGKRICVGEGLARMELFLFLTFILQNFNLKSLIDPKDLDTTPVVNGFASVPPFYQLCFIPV

[10] = system: Brain; assay: Drug uptake in CD1 mouse brain at 10 mg/kg, po at 24 hrs by LC-MS/MS analysis; assay type: ADME, organism-based; design: dose 10 mg/kg, route oral; conditions: in vivo, BLD = below limit of detection
In short: (§3)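 Overnight-fasted male CD1 mice received one oral dose (10 or 30 mg/kg) in 20% Captisol. After sacrifice, the left brain hemisphere was stored at −18 °C. Compound level was quantified by a qualified LC-MS/MS method, alongside EDTA plasma spun at 1900g, 4 °C. n = 4 per time point.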

[11] = system: Mus musculus; assay: Antialzheimer activity in CD1 mouse assessed as amyloid beta 42 level in brain at 10 mg/kg, po at 48 hrs by ELISA relative to control; assay type: functional
In short: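 Male CD1 mice, fasted overnight, received a single 10 or 30 mg/kg oral dose. Brain was sampled at an added 48 h time point. The DEA-soluble brain fraction was neutralized and Aβ42 was measured by sandwich ELISA with fluorogenic read-out. Values are % versus vehicle.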

[12] = system: Rattus norvegicus; assay: Antialzheimer activity in Sprague-Dawley rat assessed as amyloid beta 37 level in brain at 10 mg/kg, po at 4 hrs by ELISA relative to control; assay type: functional; in short: as §1
[13] = system: Canis familiaris; assay: Antialzheimer activity in beagle dog assessed as amyloid beta 42 level in cerebrospinal fluid at 20 mg/kg, po at 24 hrs by ELISA relative to control
[14] = Inhibition of notch processing up to 10 uM
[15] = system: Canis familiaris; assay: Antialzheimer activity in beagle dog assessed as amyloid beta 38 level in cerebrospinal fluid at 20 mg/kg, po at 4 hrs by ELISA relative to control
[16] = system: Mus musculus; assay: Reduction in total amyloid beta level in CD1 mouse at 30 mg/kg, po at 4 hrs by ELISA relative to control; assay type: functional, organism-based; design: dose 30 mg/kg
In short: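 Overnight-fasted male CD1 Swiss SPF mice were given a single oral dose as a suspension in 20% Captisol in water. Brains were taken at 4 h and the right hemisphere homogenized in 0.4% DEA/50 mM NaCl with protease inhibitors, then spun at 221300g for 50 min. The neutralized supernatant was read by Aβtotal ELISA (capture JRF/rAβ/2, biotinylated 4G8, streptavidin-peroxidase, QuantaBlu, ex 320/em 420 nm). Values are % change versus untreated animals, n ≥ 6.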

[17] = system: Rattus norvegicus; assay: Antialzheimer activity in Sprague-Dawley rat assessed as amyloid beta 37 level in CSF at 10 mg/kg, po at 4 hrs by ELISA relative to control; assay type: functional; in short: as §1
[18] = target: Voltage-gated inwardly rectifying potassium channel KCNH2 (Homo sapiens, UniProt Q12809); assay: Displacement of [3H]dofetilide to human ERG expressed in HEK293 cells; assay type: cell-based
Voltage-gated inwardly rectifying potassium channel KCNH2, sequence (Q12809 whole entry): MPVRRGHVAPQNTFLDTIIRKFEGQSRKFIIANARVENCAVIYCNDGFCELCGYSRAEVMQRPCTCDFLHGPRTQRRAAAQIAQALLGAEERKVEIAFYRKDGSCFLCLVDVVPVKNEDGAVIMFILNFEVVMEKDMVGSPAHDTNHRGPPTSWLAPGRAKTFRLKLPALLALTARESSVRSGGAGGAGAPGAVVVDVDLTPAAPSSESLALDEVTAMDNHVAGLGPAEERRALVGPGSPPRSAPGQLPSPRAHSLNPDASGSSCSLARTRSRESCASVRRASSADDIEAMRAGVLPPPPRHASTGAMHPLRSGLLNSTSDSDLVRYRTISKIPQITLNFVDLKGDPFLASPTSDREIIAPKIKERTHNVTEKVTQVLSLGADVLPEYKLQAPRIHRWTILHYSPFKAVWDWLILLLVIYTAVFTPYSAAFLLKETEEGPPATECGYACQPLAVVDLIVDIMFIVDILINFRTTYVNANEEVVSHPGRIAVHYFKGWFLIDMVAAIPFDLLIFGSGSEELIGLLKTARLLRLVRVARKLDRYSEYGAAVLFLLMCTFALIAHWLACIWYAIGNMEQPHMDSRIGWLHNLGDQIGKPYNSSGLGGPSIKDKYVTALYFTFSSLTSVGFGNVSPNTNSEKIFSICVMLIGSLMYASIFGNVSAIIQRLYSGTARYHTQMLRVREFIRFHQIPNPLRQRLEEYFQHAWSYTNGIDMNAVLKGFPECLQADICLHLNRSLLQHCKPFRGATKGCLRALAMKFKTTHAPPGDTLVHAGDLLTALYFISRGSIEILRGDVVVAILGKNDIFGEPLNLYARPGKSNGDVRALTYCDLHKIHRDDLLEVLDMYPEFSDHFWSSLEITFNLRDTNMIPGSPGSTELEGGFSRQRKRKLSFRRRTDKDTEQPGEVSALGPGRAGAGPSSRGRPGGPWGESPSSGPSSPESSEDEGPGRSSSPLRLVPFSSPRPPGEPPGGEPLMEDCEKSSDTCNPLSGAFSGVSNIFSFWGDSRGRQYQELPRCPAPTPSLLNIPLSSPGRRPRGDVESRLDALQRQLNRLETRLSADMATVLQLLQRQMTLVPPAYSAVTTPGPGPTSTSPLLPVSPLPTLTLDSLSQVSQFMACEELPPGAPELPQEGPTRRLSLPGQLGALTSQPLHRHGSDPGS

[19] = Drug uptake in CD1 mouse brain at 30 mg/kg, po at 4 hrs by LC-MS/MS analysis; assay type: ADME, organism-based; design: dose 30 mg/kg, route oral; conditions: read-out: Drug uptake; in short: as §3
[20] = Drug uptake in CD1 mouse brain at 30 mg/kg, po at 8 hrs by LC-MS/MS analysis; assay type: ADME, organism-based; design: dose 30 mg/kg, route oral; conditions: read-out: Drug uptake; in short: as §3
[21] = Thermodynamic solubility in buffer at pH 4; assay type: physicochemical; conditions: read-out: Therm_solubility
In short: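 Thermodynamic solubility was measured in pH 4.0 and pH 7.4 buffers, 0.01 N HCl, and fasted-state and fed-state simulated intestinal fluids (FaSSIF, FeSSIF). Results are in […].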

[22] = system: Liver microsomes; assay: Drug metabolism in human liver microsome assessed as reactive metabolite formation by gultathione-trapping assay; assay type: ADME

COc1nc(Nc2cccc3c2nc(-c2ccc(F)cc2)n3C)ccc1-n1cnc(C)c1
Activity [1]: 64% | Activity [2]: 94% | Activity [3]: 156% | Activity [4]: 60% | Activity [5]: 50% | Activity [6]: 86% | concentration at 2 h [7]: 2.5 µM | Activity [8]: 56% | IC50 [9]: 3.5 µM | Drug uptake [10]: BLD | Activity [11]: 101% | Activity [12]: 506% | Activity [13]: 89% | inhibition [14]: inactive | Activity [15]: 134% | Activity [16]: inactive | Activity [17]: 955% | IC50 [18]: 8.5 µM | concentration at 4 h [19]: 21.9 µM | concentration at 8 h [20]: 12 µM | solubility thermodynamic [21]: < 1 µg/mL | Drug metabolism [22]: Not Active
